Source: ChEMBL document CHEMBL4024790 (J Med Chem, 2018)

Columns and labels:
[1] = 1-octanol/phosphate buffer solution partition coefficient, log D of the compound at pH 7.4 after 1 hr by LC-MS/MS method; type: physicochemical
[2] = species on record: Rattus norvegicus
[3] = Apparent intrinsic clearance in human liver microsomes; type: ADME, microsome; conditions: read-out: CLH(app)
[4] = test system: Rattus norvegicus; test: Cardiotoxicity in rat at 5 to 250 mg/kg/day, po up to 15 days by microscopic method; type: toxicity, organism-based; conditions: in vivo, 360 h
How it was run: (§1)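 Exploratory rat toxicity study, oral dosing at 5, 50 and 250 mg/kg/day for up to 15 days, with microscopic examination of heart and vasculature and measurement of plasma and brain exposure.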

[5] = test system: Rattus norvegicus; test: Toxicity in rat assessed as effect on vasculature at 5 to 250 mg/kg/day, po up to 15 days by microscopic method; type: organism-based; conditions: in vivo, 360 h
[6] = target: cGMP-specific 3',5'-cyclic phosphodiesterase (Homo sapiens, UniProt O76074); test: Inhibition of PDE5A1 (unknwon origin) using [3H]cGMP as substrate after 30 mins by SPA
[7] = test system: Liver; test: Drug level in human liver microsomes treated with 4-(azetidin-1-yl)-7-methyl-5-(1-methyl-5-(5-(trifluoromethyl)pyridin-2-yl)-1H-pyrazol-4-yl)imidazo[1,5-f][1,2,4]triazine at 1 to 50 uM after 1 hr by LC-MS/MS analysis; type: ADME, microsome
How it was run: (§2)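 Rat, dog or human liver microsomes or hepatocytes (P450 0.35–0.5 µM final) incubated with compound at 1, 10 or 50 µM in 100 mM phosphate buffer with 1 mM NADP regenerating system, 37°C for 1 h; quenched with 4 volumes acetonitrile, centrifuged, supernatant evaporated, reconstituted in 5% aqueous acetonitrile and analysed by reversed-phase LC.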

[8] = test system: Liver; test: Drug level in rat liver microsomes treated with 4-(azetidin-1-yl)-7-methyl-5-(1-methyl-5-(5-(trifluoromethyl)pyridin-2-yl)-1H-pyrazol-4-yl)imidazo[1,5-f][1,2,4]triazine at 1 to 50 uM after 1 hr by LC-MS/MS analysis; type: ADME, microsome; how it was run: as §2
[9] = test system: Liver; test: Drug level in dog liver microsomes treated with 4-(azetidin-1-yl)-7-methyl-5-(1-methyl-5-(5-(trifluoromethyl)pyridin-2-yl)-1H-pyrazol-4-yl)imidazo[1,5-f][1,2,4]triazine at 1 to 50 uM after 1 hr by LC-MS/MS analysis; type: ADME, Canis lupus familiaris, microsome; how it was run: as §2
[10] = Drug level in dog hepatocytes treated with 4-(azetidin-1-yl)-7-methyl-5-(1-methyl-5-(5-(trifluoromethyl)pyridin-2-yl)-1H-pyrazol-4-yl)imidazo[1,5-f][1,2,4]triazine at 1 to 50 uM after 1 hr by LC-MS/MS analysis; type: ADME, cell-based, Canis lupus familiaris, Hepatocyte; how it was run: as §2
[11] = Drug level in rat hepatocytes treated with 4-(azetidin-1-yl)-7-methyl-5-(1-methyl-5-(5-(trifluoromethyl)pyridin-2-yl)-1H-pyrazol-4-yl)imidazo[1,5-f][1,2,4]triazine at 1 to 50 uM after 1 hr by LC-MS/MS analysis; type: ADME, cell-based, Hepatocyte; how it was run: as §2
[12] = Drug level in human hepatocytes treated with 4-(azetidin-1-yl)-7-methyl-5-(1-methyl-5-(5-(trifluoromethyl)pyridin-2-yl)-1H-pyrazol-4-yl)imidazo[1,5-f][1,2,4]triazine at 1 to 50 uM after 1 hr by LC-MS/MS analysis; type: ADME, cell-based, Hepatocyte; how it was run: as §2
[13] = test system: Plasma; test: Drug uptake in rat plasma at 5 to 250 mg/kg/day, po up to 15 days by microscopic method; type: ADME, organism-based; conditions: in vivo, 360 h; how it was run: as §1
[14] = test system: Brain; test: Drug uptake in rat brain at 5 to 250 mg/kg/day, po up to 15 days by microscopic method; type: ADME, organism-based; conditions: in vivo, 360 h; how it was run: as §1
[15] = test system: Canis familiaris; test: Cardiotoxicity in dog assessed as arteriopathy in arteries at >= 20 mg/kg/day, po for 14 days by microscopic method; type: toxicity, organism-based, Canis lupus familiaris; conditions: in vivo, 336 h
[16] = test system: human MDR1; test: Passive permeability from apical to basolateral side in MDCK cells expressing human MDR1; type: ADME, cell-based, Canis lupus familiaris; conditions: dog, read-out: permeability

Compound: Cn1ncc(-c2nn(C)c3ncnc(N4CCC4)c23)c1-c1ccc(C(F)(F)F)cc1
- logD at 1 h [1]: 2.9
- fIC50 [2]: 11 nM

Compound: CNc1ncnn2c(C)nc(-c3cnn(C)c3-c3ccc(C(F)(F)F)cc3)c12
- logD at 1 h [1]: 2.8
- CLint scaled [3]: 33 mL/min/kg
- Activity [4]: Toxic
- Activity [5]: Toxic

Compound: CCCc1nn(C)c2c(=O)nc(-c3cc(S(=O)(=O)N4CCN(CC)CC4)ccc3OCC)[nH]c12
- IC50 [6]: 8.9 nM

Compound: Cc1nc(-c2cnn(C)c2-c2ccc(C(F)(F)F)cn2)c2c(N3CC(O)C3)ncnn12
- Drug metabolism [7]: Metabolite_Detected
- Drug metabolism [8]: Metabolite_Detected
- Drug metabolism [9]: Metabolite_Detected
- Drug metabolism [10]: Metabolite_Detected
- Drug metabolism [11]: Metabolite_Detected
- Drug metabolism [12]: Metabolite_Detected

Compound: CNc1ncnn2c(C)nc(-c3cnn(C)c3-c3ccc(C(F)(F)F)cn3)c12
- logD at 1 h [1]: 1.8
- CLint scaled [3]: 9.5 mL/min/kg
- Activity [4]: Non-Toxic
- Activity [5]: Non-Toxic
- Drug uptake [13]: Active
- Drug uptake [14]: Active
- Activity [15]: Toxic

Compound: Cc1nc(-c2cnn(C)c2-c2ccc(C(F)(F)F)cc2)c2c(N3CCC3)ncnn12
- CLint scaled [3]: 93 mL/min/kg

Compound: Cc1nc(-c2cnn(C)c2-c2ccc(Cl)cn2)c2c(N3CCC3)ncnn12
- logD at 1 h [1]: 1.7
- CLint scaled [3]: 13 mL/min/kg
- Activity [4]: Toxic
- Activity [5]: Toxic

Compound: Cc1nc(-c2cnn(C)c2-c2ccc(C(F)(F)F)cn2)c2c(NCCC(=O)O)ncnn12
- Papp A→B [16]: 1.1 ×10⁻⁶ cm/s
- Drug metabolism [7]: Metabolite_Detected
- Drug metabolism [8]: Metabolite_Detected
- Drug metabolism [9]: Metabolite_Detected
- Drug metabolism [10]: Metabolite_Detected
- Drug metabolism [11]: Metabolite_Detected
- Drug metabolism [12]: Metabolite_Detected
